Rows were chosen to be rich in hits. Some 3.1% of all compounds tested hit in one or more screens of this group.
H9c2 TAG inh = reduces triacylglycerol accumulation in H9c2 cells | Nile Red lipid (TAG) fluorescence; cells loaded with 200 µM oleic acid | inhibition, % at 12.5 µM | actives 0.66% (n = 230,000) | AID 651582;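 active = pattern-corrected inhibition of lipid staining of at least 50% with the nuclear-stain viability signal not falling by more than 50%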
T cruzi repl = T. cruzi replication inhibition; actives 1.4% (n = 300,000); T. cruzi beta-gal in NIH3T3, luminescence, 90 h; AID 1885; inhibition, % (no concentration beside the values);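 active = mean inhibition across valid replicates above about 55%, limit read from the data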;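 note: signal also drops with host cell toxicity which is not excluded here; higher percent means less beta-gal luminescence so fewer parasites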
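assay system = mouse NIH/3T3 fibroblasts infected with β-gal-expressing T. cruzi Tulahuen C4 | input = 5,000 NIH/3T3 host cells per well | buffer or medium = DMEM plus 2% FBS | timing = 3 h host attachment, then at least 90 h co-culture | measured by = GalScreen luminescence, 60 min | evaluation = luminescence reflecting intracellular parasite burden, expressed as percent inhibition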
CSC inhib = cancer stem cell inhibition; cancer stem cell-like cells viability, luminescence; inhibition, % at 7.5 µM; actives 1.1% (n = 300,000); AID 2717; in the data active = inhibition above about 75%; tested in HMLE shEcad cells
A1 inh = inhibitors of the anti-apoptotic protein A1, read as caspase activation; MEF A1-2A-BIM cells, Caspase-Glo 3/7 luminescence, 3 h; percent of clofoctol response, vehicle zero; caspase activation, % (no concentration beside the values); actives 0.066% (n = 330,000); AID 2462;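 active = over half of replicate activation scores above 10%, or exactly half above 10 with the replicate mean above 10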
Beta apoptosis = beta cell apoptosis inhibition; INS-1E cytokine-induced death, ATP luminescence, 48 h; percent of positive-control rescue, neutral wells zero; protection from apoptosis, % (test concentration not listed); actives 0.8% (n = 300,000);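 active = Every replicate reaches about 75%, or at least half do and their mean reaches it too, limit read from the data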;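 note: higher means more ATP so stronger rescue from cytokine killing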
Calb FLC = C. albicans growth modulation with fluconazole; C. albicans CaCi-2 + fluconazole, Alamar Blue growth, 48 h; growth inhibition, % (test concentration not listed); actives 0.57% (n = 300,000); AID 1979;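 active = growth inhibition above about 58% in most replicates, limit read from the data, passing the limit was not always enough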;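 note: all wells also contain fluconazole at 8 µg/ml as a sub-toxic cotreatment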
Large screens that a line does not name were inactive.

COc1ccc(Cn2c(-c3ccc(C)cc3)c[n+]3ccccc23)cc1	T cruzi repl inconclusive, Beta apoptosis 93.2
Cc1ccc(NC(=S)N2CCN(CCN3C(=O)c4cccc5cccc(c45)C3=O)CC2)cc1	T cruzi repl 74
C/C(=N\NC(=O)c1cccc(N/N=C(\C)c2ccco2)c1)c1ccco1	none (no result: H9c2 TAG inh, CSC inhib, A1 inh, Beta apoptosis)
O=S(=O)(N[C@H]1C[C@@H](NS(=O)(=O)OCC(Cl)(Cl)Cl)C2CCCCC21)OCC(Cl)(Cl)Cl (stereo partly specified)	CSC inhib 76.2
CC(C)N(CC(N)=O)c1ccc(S(=O)(=O)N2CCCC2)cn1	none (no result: T cruzi repl, CSC inhib, Calb FLC)
CC1(C(=O)NS(=O)(=O)c2ccc(Cl)cc2)CCN1C(=O)c1ccccc1 (stereo unspecified)	none (no result: T cruzi repl, CSC inhib, A1 inh, Beta apoptosis, Calb FLC)
COc1cccc(C(=O)C2CCCN(Cc3ccc(OC)c(Cn4cncn4)c3)C2)c1 (stereo unspecified)	T cruzi repl 57.7
O=C(Nc1cccc(NC(=O)c2ccc(-c3ccc(Br)cc3)o2)c1)c1ccco1	T cruzi repl 58 (no result: H9c2 TAG inh)
COc1ccc2nc(C)cc(N/N=C/c3ccccc3)c2c1	H9c2 TAG inh 66, CSC inhib 97, Beta apoptosis 96 (no result: T cruzi repl, Calb FLC)
c1ccc(CNc2nc(N3CCN(Cc4ccccc4)CC3)nc3ccccc23)cc1	CSC inhib 97.9
CCc1nc2c(OCc3ccccc3C(=O)OC)cccn2c1N(C)C(=O)c1cccc(OC)c1	none (no result: T cruzi repl, CSC inhib, A1 inh, Beta apoptosis, Calb FLC)
CC(C)CN(Cc1cc(=O)oc2cc(-c3ccccc3)c(O)cc12)CC(C)C	CSC inhib 109
CCOC(=O)C1CCCN(Cc2ccc(O)c(OC)c2)C1 (stereo unspecified)	T cruzi repl 57.7
COc1cccc(CC(=O)OCC(=O)NC(C)c2ccc(F)cc2)c1 (stereo unspecified)	none (no result: T cruzi repl, Calb FLC)
O=c1c2ccc([N+](=O)[O-])cc2ncn1CCOc1cccc(Br)c1	T cruzi repl 66.5
CCOC(=O)C1CCCN(Cc2ccc(OC)cc2OC)C1 (stereo unspecified)	none (no result: H9c2 TAG inh)
O=C(O)c1cccnc1SCC(=O)N1CCCCCC1	none (no result: H9c2 TAG inh, T cruzi repl)
CCN(CC)S(=O)(=O)c1ccc2c(c1)c(=O)c(C(=O)NCCN(C)CCc1ccccc1)cn2C	T cruzi repl 56 (no result: Beta apoptosis)
COC(=O)c1[nH]c2cc(C)ccc2c1NC(=O)CN1CCCc2ccccc21	T cruzi repl 59 (no result: H9c2 TAG inh)
Cc1ccc(N(C(=O)CNC(=O)c2ccco2)C(C(=O)NC2CCCCC2)c2cccnc2)cc1C (stereo unspecified)	none (no result: H9c2 TAG inh)
COC(=O)Cn1nc(-c2ccccc2)c2ccccc21	Calb FLC 86.3 (no result: H9c2 TAG inh)
COc1ccc(Cc2nnc(SCC(=O)Nc3ccc(C)cc3)n(N)c2=O)cc1	H9c2 TAG inh 59
Cc1ccc(C)c(N2CCN(CC(=O)Nc3ccc([N+](=O)[O-])cc3C(=O)Nc3ccccc3F)CC2)c1	T cruzi repl 71 (no result: H9c2 TAG inh)
O=[N+]([O-])c1ccc(-n2nnnc2-c2ccccc2)c([N+](=O)[O-])c1	T cruzi repl 62.3 (no result: H9c2 TAG inh)
CCCc1sc(N/N=C/c2ccccn2)nc1-c1ccc(Br)cc1	T cruzi repl 65.5, CSC inhib 126.0, Beta apoptosis 110.6 (no result: H9c2 TAG inh)
CCn1cc(Cl)c(C(=O)N2N=C(c3ccc4ccccc4c3)CC2c2ccccc2O)n1 (stereo unspecified)	T cruzi repl 55.9
CCN1c2ccccc2NC2C1C(C(C)=O)C(=O)N2c1ccc(Cl)cc1 (stereo unspecified)	none (no result: H9c2 TAG inh, Beta apoptosis)
CCC(=O)Nc1nc2ccc([N+](=O)[O-])cc2s1	T cruzi repl 63 (no result: CSC inhib)
Oc1ccc(/C=N/Nc2ccnc3cc(Cl)ccc23)c(O)c1	none
CCOC(=O)C1CCN(c2ncnc3c2c(-c2ccccc2)cn3-c2ccccc2)CC1	T cruzi repl 59.1, CSC inhib inconclusive
CC1(C)Cc2c(c(N3CCOCC3)nc3sc(-c4ccc(C(=O)O)o4)c(N)c23)CO1	none
NC(=O)C1CCN(c2nc(-c3ccccc3C(F)(F)F)cs2)CC1	none (no result: T cruzi repl, Calb FLC)
CCOc1ccccc1Nc1nnc(SCC(=O)Nc2nc(-c3ccc(OC)cc3)cs2)s1	none
CC[C@]12c3[nH]c4ccc(Cl)cc4c3CCN1C(=O)[C@@H](CC(=O)NCCCN(C)C)C[C@@H]2C(=O)N1CCN(C(=O)c2ccco2)CC1	none (no result: T cruzi repl, CSC inhib, A1 inh, Beta apoptosis, Calb FLC)
CCCCn1c(/C=C/c2ccco2)nc2ccccc21	none (no result: H9c2 TAG inh)
CC(C)c1cccc(-c2ccc3c(c2)S(=O)(=O)c2cccc(C(=O)NC4CCCC4)c2C3=O)c1	A1 inh 7.3 (no result: T cruzi repl, Calb FLC)
Cc1ccc(S(=O)(=O)CC(=O)N(CCCN2CCOCC2)c2nc3c(F)cccc3s2)cc1	none
COc1ccc(NC(=O)c2c(OC)cccc2OC)c(OC)c1	T cruzi repl 59.2 (no result: H9c2 TAG inh)
CN(C(=O)COC(=O)c1ccc(Br)c(S(=O)(=O)N2CCOCC2)c1)C1CCCCC1	none (no result: T cruzi repl, Calb FLC)
COc1ccccc1CC(=O)Nc1ccc(-c2noc(COc3ccc(Cl)c(C)c3)n2)cc1	none (no result: H9c2 TAG inh)
Cc1ccc(CNC(=O)CSc2nc3c(sc4ccccc43)c(=O)n2CCCN2CCCC2)cc1	T cruzi repl 64
CCOc1ccc(C2C(C(=O)OC)=CN(C(C)c3ccccc3)C=C2C(=O)OC)cc1 (stereo unspecified)	none (no result: H9c2 TAG inh)
C(=N\Nc1nc2ccccc2s1)/c1cccs1	none (no result: H9c2 TAG inh)
COc1ccc(CC(=O)Nc2ccc(F)c(Cl)c2)cc1S(=O)(=O)N1CCOCC1	none (no result: T cruzi repl, Calb FLC)
CCOC(=O)CCCNS(=O)(=O)c1c(C)ccc2nsnc12	A1 inh 6.6, Calb FLC inconclusive
COc1ccc(NC(=O)CCN2C(=O)c3ccccc3C2=O)c(OC)c1	none (no result: H9c2 TAG inh)
CC12CCC(C(=O)NCc3ccccc3)(OC1=O)C2(C)C (stereo unspecified)	none
O=C1CC(c2ccccc2)CC(O)=C1C=NCc1ccccc1Cl (stereo unspecified)	CSC inhib 84 (no result: H9c2 TAG inh)
COc1ccc(Cl)cc1C(=O)C1CCCN(Cc2cnc(N3CCOCC3)s2)C1 (stereo unspecified)	T cruzi repl 72 (no result: Beta apoptosis)
COc1ccc(NS(=O)(=O)c2cccc(C(=O)NNC(=O)CNC(=O)c3ccccc3F)c2)cc1	none (no result: Beta apoptosis)
COc1ccc(-c2cc3ncnc(Cl)c3s2)cc1	none (no result: H9c2 TAG inh)
CCC(=O)Nc1nc2ccccc2n1Cc1ccc(Cl)cc1	T cruzi repl 62
O=[N+]([O-])c1ccc2c(c1N1CCCCC1)=NC1(CCCCC1)[N+]=2[O-]	none
CC(NC(=O)OCc1ccccc1)C(=O)Oc1cc2oc(=O)cc(-c3ccccc3)c2cc1Cl (stereo unspecified)	Calb FLC 82 (no result: H9c2 TAG inh)
C=CC(C)(C)O[C@@H]1O[C@H](CO)[C@@H](O)[C@H](O)[C@H]1O	none (no result: T cruzi repl, Calb FLC)
CCS(=O)(=O)c1ncc(Cl)c(C(=O)Nc2ccccc2OC)n1	A1 inh inconclusive, Beta apoptosis 84 (no result: H9c2 TAG inh)
CCOC(=O)C(=Cc1ccc(Br)cc1)C(=O)OCC	Beta apoptosis 86 (no result: H9c2 TAG inh)
CCCCn1c(SCC(=O)c2ccc(O)c(O)c2)nc2ccsc2c1=O	Calb FLC 107
Cc1ccc(NC(=O)COC(=O)Cc2c[nH]c3ccccc23)cc1F	none (no result: T cruzi repl, CSC inhib, A1 inh, Beta apoptosis, Calb FLC)
COc1cc(/C=N/Nc2nc(Nc3ccc(C)cc3)nc(-n3nc(C)cc3C)n2)cc(OC)c1OC	T cruzi repl 58.1

Compound activity as filed in PubChem BioAssay.
